Assay results taken from paper PMC4201344 (ACS Chemical Biology, 2014).
Positions count from the first letter of the chain named. Entries after “also recorded” stand apart in the source; their conditions may differ.

Key:
[1] = molecular target: GluClβ homomeric receptor, wild type (Caenorhabditis elegans, UniProt Q17328); test: two-electrode voltage clamp, Xenopus laevis oocytes; assay type: cell-based, C. elegans; conditions: glutamate
[2] = test system: GluClβ homomeric receptor, wild type; test: as above; assay type: cell-based, C. elegans; conditions: high expressing mutants of GluClβ
GluClβ A2′T = GluClβ A2′T (Caenorhabditis elegans, UniProt Q17328, A279T); test: two-electrode voltage clamp, Xenopus laevis oocytes; assay type: cell-based, C. elegans; conditions: glutamate
In short: (§1)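 C. elegans GluClβ (mammalian codon-optimised) in pGEMhe, mutated by QuikChange; T7 mRNA. […] Voltage clamp at −60 mV in Ca-free ND96, pH 7.5. […] Peak currents taken from baseline, normalised, averaged per concentration, and fit to Hill equation (EC50, nH).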

GluClβ T6′S = GluClβ T6′S (Caenorhabditis elegans, UniProt Q17328, T283S); test: two-electrode voltage clamp, Xenopus laevis oocytes; assay type: cell-based, C. elegans; conditions: glutamate
GluClβ T10′S = molecular target: T1, GluClβ T10′S (Caenorhabditis elegans, UniProt Q17328, T287S); test: as above; assay type: cell-based, C. elegans; conditions: glutamate
T1 sequence (Q17328 23-434 T287S): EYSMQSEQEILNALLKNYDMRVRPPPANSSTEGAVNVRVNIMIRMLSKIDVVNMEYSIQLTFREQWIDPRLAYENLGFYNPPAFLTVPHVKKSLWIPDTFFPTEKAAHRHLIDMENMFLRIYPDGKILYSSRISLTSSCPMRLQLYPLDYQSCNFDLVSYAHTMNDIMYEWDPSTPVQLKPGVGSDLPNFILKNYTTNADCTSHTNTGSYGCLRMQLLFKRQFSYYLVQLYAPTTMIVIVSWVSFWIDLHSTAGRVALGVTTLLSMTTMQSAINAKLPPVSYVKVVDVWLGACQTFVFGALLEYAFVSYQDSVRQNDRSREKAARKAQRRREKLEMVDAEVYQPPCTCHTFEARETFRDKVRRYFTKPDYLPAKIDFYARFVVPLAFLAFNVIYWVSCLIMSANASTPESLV

GluClβ T13′A = molecular target: T2, GluClβ T13′A (Caenorhabditis elegans, UniProt Q17328, T290A); test: as above; assay type: cell-based, C. elegans; conditions: glutamate
T2 sequence (Q17328 23-434 T290A): T1 sequence (Q17328 23-434 T287S) with S265T, T268A

GluClβ T13′S = GluClβ T13′S (Caenorhabditis elegans, UniProt Q17328, T290S); test: two-electrode voltage clamp, Xenopus laevis oocytes; assay type: cell-based, C. elegans; conditions: glutamate
In short: as §1

GluClβ A20′S = GluClβ A20′S (Caenorhabditis elegans, UniProt Q17328, A297S); test: as above; assay type: cell-based, C. elegans; conditions: glutamate
In short: as §1

GluClβ A20′T = molecular target: T3, GluClβ A20′T (Caenorhabditis elegans, UniProt Q17328, A297T); test: two-electrode voltage clamp, Xenopus laevis oocytes; assay type: cell-based, C. elegans; conditions: glutamate
T3 sequence (Q17328 23-434 A297T): T1 sequence (Q17328 23-434 T287S) with S265T, A275T

GluClβ T6′S/T10′S = GluClβ T6′S/T10′S (Caenorhabditis elegans, UniProt Q17328, T283S/T287S); test: as above; assay type: cell-based, C. elegans; conditions: glutamate
[3] = test system: GluClβ with α signal peptide, T6′S, F96TAG F2–Phe; test: two-electrode voltage clamp, Xenopus laevis oocytes, nonsense suppression; assay type: cell-based, C. elegans; conditions: glutamate
[4] = test system: GluClβ with α signal peptide, T6′S, Y156TAG F1–Phe; test: as above; assay type: cell-based, C. elegans; conditions: glutamate
[5] = test system: GluClβ T6′S, Y206TAG Me–Phe; test: as above; assay type: cell-based, C. elegans; conditions: glutamate
GluClβ T6′S, T203A = GluClβ T6′S, T203A (Caenorhabditis elegans, UniProt Q17328, T229A/T283S); test: two-electrode voltage clamp, Xenopus laevis oocytes; assay type: cell-based, C. elegans; conditions: glutamate
GluClβ T6′S, S126A = GluClβ T6′S, S126A (Caenorhabditis elegans, UniProt Q17328, S152A/T283S); test: as above; assay type: cell-based, C. elegans; conditions: glutamate
GluClα T2′A = conditions: otherwise glutamate-insensitive channel; cited from earlier work

GluClβ T6′S, T203A, sequence (Q17328 23-434 T229A/T283S): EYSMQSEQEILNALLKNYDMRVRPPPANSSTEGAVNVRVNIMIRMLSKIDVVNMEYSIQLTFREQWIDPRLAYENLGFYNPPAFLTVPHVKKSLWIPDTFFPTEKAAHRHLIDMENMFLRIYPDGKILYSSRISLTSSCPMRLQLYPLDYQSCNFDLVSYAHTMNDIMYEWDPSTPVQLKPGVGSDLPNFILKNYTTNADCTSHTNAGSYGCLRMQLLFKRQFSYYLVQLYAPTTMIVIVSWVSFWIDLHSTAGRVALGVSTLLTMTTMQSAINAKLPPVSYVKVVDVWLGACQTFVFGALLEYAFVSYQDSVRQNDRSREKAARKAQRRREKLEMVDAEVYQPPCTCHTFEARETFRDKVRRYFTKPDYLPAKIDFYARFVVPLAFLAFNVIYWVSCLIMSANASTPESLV
GluClβ A2′T, sequence (Q17328 23-434 A279T): as the sequence (Q17328 23-434 T229A/T283S) above, with A207T, A257T, S261T counted along it
GluClβ T13′S, sequence (Q17328 23-434 T290S): as the sequence (Q17328 23-434 T229A/T283S) above, with A207T, S261T, T268S counted along it
GluClβ T6′S, S126A, sequence (Q17328 23-434 S152A/T283S): as the sequence (Q17328 23-434 T229A/T283S) above, with S130A, A207T counted along it
GluClβ homomeric receptor, wild type (Caenorhabditis elegans, UniProt Q17328), sequence (Q17328 23-434): as the sequence (Q17328 23-434 T229A/T283S) above, with A207T, S261T counted along it
GluClβ A20′S, sequence (Q17328 23-434 A297S): as the sequence (Q17328 23-434 T229A/T283S) above, with A207T, S261T, A275S counted along it
GluClβ T6′S, sequence (Q17328 23-434 T283S): as the sequence (Q17328 23-434 T229A/T283S) above, with A207T counted along it
GluClβ T6′S/T10′S, sequence (Q17328 23-434 T283S/T287S): as the sequence (Q17328 23-434 T229A/T283S) above, with A207T, T265S counted along it

Hill [1]: 2.5 ± 0.2 | Hill (GluClβ T6′S): 2.4 ± 0.3 | EC50 (GluClβ T10′S): 11 ± 1 µM | Hill (GluClβ T10′S): 2.5 ± 0.1 | Imax (GluClβ T10′S): 0.3–4 μA | EC50 (GluClβ T13′A): 38 ± 1 µM | Hill (GluClβ T13′A): 2.8 ± 0.1 | Imax (GluClβ T13′A): 0.1–6 μA | EC50 (GluClβ A20′S): no response | EC50 (GluClβ A20′T): 110 ± 20 µM | Hill (GluClβ A20′T): 1.7 ± 0.1 | Imax (GluClβ A20′T): 0.5–48 μA | EC50 [3]: 4.7 ± 0.1 µM | EC50 [4]: 14000 ± 1000 µM | EC50 [5]: 98 ± 3 µM | EC50 (GluClβ T6′S, T203A): 640 ± 10 µM | Hill (GluClβ T6′S, T203A): 2.3 ± 0.1 | EC50 (GluClβ T6′S, S126A): 4700 ± 100 µM | Hill (GluClβ T6′S, S126A): 2.5 ± 0.1
SMILES: N[C@@H](CCC(=O)O)C(=O)O [glutamate]
concentration at which rapid desensitization occurs [2]: greater than 100 mM | EC50 (GluClβ A2′T): abolished glutamate-induced currents; also recorded: no response | EC50 (GluClβ T13′S): not functional; also recorded: no response | EC50 (GluClβ T6′S/T10′S): constitutive activity, some glutamate response | Hill [3]: 4.1 ± 0.5 | Imax [3]: 0.04–1 μA | Hill [4]: 2.0 ± 0.1 | Imax [4]: 0.1–5 μA | Hill [5]: 2.4 ± 0.1 | Imax [5]: 0.05–7 μA | glutamate sensitivity (GluClα T2′A): restore glutamate sensitivity
